{"data": "Assay results from different studies", "target": "Megakaryocyte-associated tyrosine-protein kinase (MATK, Homo sapiens, UniProt P42679)", "One construct used (P42679 1-507)": "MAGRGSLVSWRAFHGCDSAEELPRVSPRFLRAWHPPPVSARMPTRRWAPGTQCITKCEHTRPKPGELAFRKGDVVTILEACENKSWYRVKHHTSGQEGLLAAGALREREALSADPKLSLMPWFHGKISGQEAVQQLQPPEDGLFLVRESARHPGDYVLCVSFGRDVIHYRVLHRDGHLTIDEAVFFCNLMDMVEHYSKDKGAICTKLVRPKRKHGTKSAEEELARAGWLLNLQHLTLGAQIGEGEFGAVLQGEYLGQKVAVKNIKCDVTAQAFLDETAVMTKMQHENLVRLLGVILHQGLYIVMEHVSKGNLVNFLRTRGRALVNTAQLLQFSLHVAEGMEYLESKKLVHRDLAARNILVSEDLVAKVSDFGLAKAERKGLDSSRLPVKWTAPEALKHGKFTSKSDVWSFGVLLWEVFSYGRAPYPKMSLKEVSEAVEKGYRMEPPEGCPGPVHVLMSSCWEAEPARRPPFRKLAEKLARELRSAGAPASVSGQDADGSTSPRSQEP", "note": "Lines come from different studies, so protocols differ."}
{"Structure (SMILES)": "CNC(=O)c1ccc(Nc2ncc(C(F)(F)F)c(NCc3nccnc3N(C)S(C)(=O)=O)n2)cc1", "read-out": "cell-free assay", "method": "competition with immobilised ligand", "concentration": "0.1 µM", "quantity": "remaining binding", "value": "37%"}
{"Structure (SMILES)": "CNC(=O)c1cc(Oc2ccc(NC(=O)Nc3ccc(Cl)c(C(F)(F)F)c3)cc2)ccn1", "read-out": "cell-free assay", "concentration": "0.5 µM", "quantity": "remaining signal", "value": "114%"}
{"Structure (SMILES)": "O=C(Nc1cnn(-c2csc(C(=O)NC3COC3)c2)c1)Nc1c(F)cccc1Cl", "read-out": "enzyme activity", "action": "inhibitor", "concentration": "5 µM", "quantity": "remaining activity", "value": "100%"}
{"Structure (SMILES)": "CCOCCn1cc(C(=O)Nc2ccc(-n3nc(-c4cccnc4)cc3C(F)(F)F)cn2)ccc1=O", "read-out": "cell-free assay", "method": "competition with immobilised ligand", "concentration": "1 µM", "quantity": "remaining binding", "value": "90%"}
{"Structure (SMILES)": "COc1cc2ncnc(Nc3ccc(Oc4ccccc4)c(C)c3C)c2cc1OC", "read-out": "enzyme activity", "action": "inhibitor", "concentration": "1 µM", "quantity": "inhibition", "value": "-2%"}
{"Structure (SMILES)": "Nc1ncnc2occ(-c3ccc(NC(=O)Nc4cc(C(F)(F)F)ccc4F)cc3)c12", "read-out": "cell-free assay", "action": "inhibitor", "concentration": "20 µM", "quantity": "remaining signal", "value": "13%"}
{"Structure (SMILES)": "CN(C(=O)c1ccccc1)c1cc(N(C)c2ccc3c(c2)CCc2ccc(C(=O)NCCN4CCOCC4)cc2C3=O)ccc1F", "read-out": "cell-free assay", "method": "competition with immobilised ligand", "concentration": "1 µM", "quantity": "remaining binding", "value": "84%"}
{"Structure (SMILES)": "O=C1Nc2ccc(Cl)cc2C1=Cc1cc(Cl)c(O)c(Cl)c1", "read-out": "cell-free assay", "concentration": "0.5 µM", "quantity": "remaining signal", "value": "82.2%"}
{"Structure (SMILES)": "CC(C)(O)[C@H]1CC[C@H](Nc2ccc3ncc(-c4cccc(C(F)(F)F)c4)n3n2)CC1", "read-out": "enzyme activity", "action": "inhibitor", "concentration": "1 µM", "quantity": "remaining activity", "value": "102%"}
{"Structure (SMILES)": "Cc1sc(C(=O)NC2COC2)cc1-n1cc(NC(=O)Nc2c(F)cccc2Cl)cn1", "read-out": "enzyme activity", "action": "inhibitor", "concentration": "10 µM", "quantity": "remaining activity", "value": "97.8%"}
{"Structure (SMILES)": "O=c1nc(-c2ccccn2)sc2ccccc12", "read-out": "binding", "method": "competition with immobilised ligand", "concentration": "1 µM", "quantity": "remaining binding", "value": "100%"}
{"Structure (SMILES)": "CC(C)(C)c1nc(-c2cccc(NS(=O)(=O)c3c(F)cccc3F)c2F)c(-c2ccnc(N)n2)s1", "read-out": "enzyme activity", "action": "inhibitor", "method": "radiometric", "concentration": "1 µM", "quantity": "remaining activity", "value": "90%"}
